An excerpt weighted towards active compounds, which were near 1.7% of everything screened.
Scp1 inh: blocks human Scp-1 phosphatase activity | inhibition, % at 20 µM | 0.88% of 340,000 active | AID 493091 | Q9GZU7 | Recombinant Scp1, phosphopeptide, malachite green phosphate absorbance;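 active = inhibition above about 50% at 20 µM, limit read from the data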;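 note: plate controls were DMSO wells with enzyme for no effect and wells lacking enzyme for full effect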
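Material: truncated SCP-1 phosphatase (76-261aa) / Buffer or medium: 50 mM Tris acetate pH 5.5, 0.005% Tween-20, 10 mM MgCl2 / Compound dosing: one concentration, 20 µM, with 1.0% DMSO / Incubation: 45 min room-temperature reaction, 5 min colour, 30 min stabiliser / Detection: colorimetric free-phosphate detection, absorbance 630 nm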
DNMT1 block: blocks human DNA methyltransferase DNMT1. P26358. DNMT1 molecular beacon, Hinp1I cleavage, fluorescence. inhibition (reported as % activation of signal), % at 10 µM. 0.83% of 360,000 active. AID 588458; in the data active = inhibition above about 50%
Target sequence (P26358 504-1616 limits assumed): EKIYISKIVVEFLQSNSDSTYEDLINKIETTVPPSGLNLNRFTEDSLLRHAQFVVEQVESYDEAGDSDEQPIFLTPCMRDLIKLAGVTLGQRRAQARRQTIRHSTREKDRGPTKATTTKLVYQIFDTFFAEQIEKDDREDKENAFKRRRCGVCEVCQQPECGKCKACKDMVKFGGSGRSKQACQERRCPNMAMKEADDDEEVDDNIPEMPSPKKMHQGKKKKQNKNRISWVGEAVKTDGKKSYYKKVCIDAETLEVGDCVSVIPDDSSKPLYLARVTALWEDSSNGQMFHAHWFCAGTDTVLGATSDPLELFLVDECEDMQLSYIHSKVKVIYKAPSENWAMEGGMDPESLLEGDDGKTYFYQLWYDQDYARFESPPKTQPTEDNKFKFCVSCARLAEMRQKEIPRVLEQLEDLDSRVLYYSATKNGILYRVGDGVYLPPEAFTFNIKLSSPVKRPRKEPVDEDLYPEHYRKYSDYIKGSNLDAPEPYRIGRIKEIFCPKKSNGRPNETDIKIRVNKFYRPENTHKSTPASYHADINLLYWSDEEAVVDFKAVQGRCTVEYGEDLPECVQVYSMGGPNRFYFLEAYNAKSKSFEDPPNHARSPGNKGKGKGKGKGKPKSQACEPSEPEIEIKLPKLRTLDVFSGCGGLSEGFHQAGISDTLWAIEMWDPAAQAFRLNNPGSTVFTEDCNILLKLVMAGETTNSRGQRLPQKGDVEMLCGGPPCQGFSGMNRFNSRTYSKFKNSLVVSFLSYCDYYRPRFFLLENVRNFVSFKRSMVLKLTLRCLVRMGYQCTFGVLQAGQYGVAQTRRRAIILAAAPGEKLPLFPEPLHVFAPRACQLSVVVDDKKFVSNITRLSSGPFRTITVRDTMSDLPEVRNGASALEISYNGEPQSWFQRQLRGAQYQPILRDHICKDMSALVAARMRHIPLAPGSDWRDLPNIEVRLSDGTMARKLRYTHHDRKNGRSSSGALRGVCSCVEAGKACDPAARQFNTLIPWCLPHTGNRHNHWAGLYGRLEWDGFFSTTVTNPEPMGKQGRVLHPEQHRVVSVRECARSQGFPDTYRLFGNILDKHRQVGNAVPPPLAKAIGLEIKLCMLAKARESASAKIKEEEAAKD
LMPTP block: blocks human LMPTP phosphatase; P24666; recombinant LMPTP-A, OMFP fluorogenic substrate, fluorescence intensity; inhibition, % at 20 µM; 0.22% of 360,000 active;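 active = compounds that cut the enzyme signal by at least half of the control window in the single-dose screen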;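 note: plate controls were DMSO wells with enzyme plus substrate for no effect and substrate without enzyme for full effect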
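Test system: LMPTP-A, protein tyrosine phosphatase of low molecular weight; Input: 0.625 nM enzyme; Incubation: 50 min dark incubation at room temperature; Signal: endpoint fluorescence intensity from OMFP dephosphorylation; Read-out basis: % inhibition versus control wells.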
SUMO1 PPI mod: alters human SUMO1 binding to SIM partners; P63165; SUMO1 binding to a labelled peptide, TR-FRET, 1 h; inhibition, % at 20 µM; 0.33% of 360,000 active; AID 602429; in the data active = inhibition above about 37%
STEP inh: inhibitors of human striatal-enriched phosphatase STEP; recombinant STEP, OMFP fluorogenic substrate, fluorescence; 0.25% of 360,000 active; inhibition, % at 20 µM; P54829;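 active = inhibition at 20 µM, scaled per plate between control wells, above about 37%, limit read from the data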;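 note: 0% = DMSO with enzyme and substrate and 100% = substrate only without enzyme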
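Also added – OMFP at 25 µM · Test system – STEP tyrosine phosphatase · Technique – FITC-channel fluorescence of OMFP product · Schedule – 20 min at room temperature, dark · Evaluation – control-normalized % inhibition with plate pattern correction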
Scp-1 conf: confirmation of human Scp-1 phosphatase inhibitors; inhibition, % at 20 µM; 61% of 2,500 active; recombinant SCP-1 catalytic domain, phosphate release, malachite green absorbance; shares compounds with Scp1 inh;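 note: plate controls were DMSO with enzyme for no effect and buffer wells lacking enzyme for full effect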
Scp-1 MG ctr: interferes with malachite green readout, flagging false Scp-1 hits; AID 540313; apparent inhibition (interference), % at 20 µM; Colorimetric interference counterscreen, malachite green absorbance 630 nm; 2,500 tested, under 10 active; shares compounds with Scp1 inh;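 note: compounds added after enzyme reaction finished so only phosphate colour detection is probed; plate controls were DMSO wells with completed Scp-1 reaction for no effect and substrate wells lacking enzyme for full effect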
Scp-1 Tm shift: binds human Scp-1, shifting its melting temperature. shares compounds with Scp1 inh. Recombinant SCP1, Sypro Orange thermal shift Tm. thermal shift relative to vanadate control, % at 40 µM. 25% of 1,500 active;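 active = substances whose mean melting-temperature shift, as a percentage of the reference inhibitor's shift, reaches about 5.3%, limit read from the data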;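 note: 0% = Tm of DMSO wells and 100% = Tm with sodium orthovanadate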
Active calls of the source: *; ! = not confirmed by another sample.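 Rule for the calls, unless noted: active = inhibition of at least 30% at 20 µM; inactive = the rest.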

What do the screens show for `Cn1nc2c(c1C(=O)O)CCCC2`?
Scp1 inh: 60*; DNMT1 block: 41; LMPTP block: 0; SUMO1 PPI mod: 1; STEP inh: -6; Scp-1 conf: 67*; Scp-1 MG ctr: 1; Scp-1 Tm shift: -5

What do the screens show for `CCN(CC)c1ccc(NC(=O)c2ccc(=O)[nH]c2)cc1S(=O)(=O)Nc1ccccc1OC`?
Scp1 inh: -1; DNMT1 block: -13; LMPTP block: 4; SUMO1 PPI mod: 16; STEP inh: 9

What do the screens show for `Cc1ccc(-c2csc(C3=C(O)CN(NC(=O)c4ccco4)C3=N)n2)cc1`?
Scp1 inh: 51*; DNMT1 block: 21; LMPTP block: 41; SUMO1 PPI mod: 5; STEP inh: 12; Scp-1 conf: 35*; Scp-1 MG ctr: -2; Scp-1 Tm shift: -12

How did O=C(Nc1ccc(Br)cc1Cl)c1cnccn1 do in these assays?
Scp1 inh: 68*; DNMT1 block: 48; LMPTP block: 0; SUMO1 PPI mod: 7; STEP inh: 2; Scp-1 conf: 55*; Scp-1 MG ctr: -23; Scp-1 Tm shift: 8.8*

Results for COc1ccccc1C(O)(C(=O)NN(C)c1ccccc1)c1ccccc1OC ?
Scp1 inh: -2; DNMT1 block: 5; LMPTP block: -1; SUMO1 PPI mod: 2; STEP inh: 1

Results for O=C(COC(=O)c1ccc(S(=O)(=O)N2CCCCC2)cc1)NCc1ccco1 ?
Scp1 inh: 54*; DNMT1 block: 14; LMPTP block: -1; SUMO1 PPI mod: 3; STEP inh: 3; Scp-1 conf: 73*; Scp-1 MG ctr: -6; Scp-1 Tm shift: 3

What do the screens show for `CCOC(=O)C(Cc1ccnc2ccccc12)=NO`?
Scp1 inh: -5; DNMT1 block: 8; LMPTP block: 2; SUMO1 PPI mod: 1; STEP inh: -4

What do the screens show for `Cc1ccc2nc(/C(C#N)=C/c3ccc(-c4ccccc4C(=O)O)o3)[nH]c2c1`?
Scp1 inh: 54*; DNMT1 block: 21; LMPTP block: 5; SUMO1 PPI mod: 0; STEP inh: 4; Scp-1 conf: 47*; Scp-1 MG ctr: -13; Scp-1 Tm shift: 7.3*

Results for Cc1nn(CCc2nn[nH]n2)c2nc(-c3ccc(Br)cc3)cc(C(F)(F)F)c12 ?
Scp1 inh: 53*; DNMT1 block: -1; LMPTP block: 0; SUMO1 PPI mod: 4; STEP inh: 26; Scp-1 conf: 24; Scp-1 MG ctr: -15

How did O=C(O)Cc1ccc(-n2cccc2)cc1 do in these assays?
Scp1 inh: 80*; DNMT1 block: 96*; LMPTP block: 4; SUMO1 PPI mod: 8; STEP inh: 2; Scp-1 conf: 53*; Scp-1 MG ctr: -17; Scp-1 Tm shift: -6

How did O=C(O)CN1C(=O)/C(=C/c2ccc(N3CCCCC3)o2)SC1=S do in these assays?
Scp1 inh: 45; DNMT1 block: 18; LMPTP block: 0; SUMO1 PPI mod: -12; STEP inh: 32

How did Nn1c(SCC(=O)Nc2ccc3c(c2)OCCO3)nnc1C(F)(F)F do in these assays?
Scp1 inh: 100*; DNMT1 block: 2; LMPTP block: -4; SUMO1 PPI mod: 0; STEP inh: 0; Scp-1 conf: 10; Scp-1 MG ctr: 0

Results for O=C(Nc1cc2c(cc1Cl)OCCCO2)c1ccco1 ?
Scp1 inh: 50; DNMT1 block: 11; LMPTP block: 0; SUMO1 PPI mod: -2; STEP inh: 1; Scp-1 conf: -22; Scp-1 MG ctr: -22

Results for COc1cc(-c2[nH]ncc2CN2CCN(Cc3cccs3)CC2)cc(OC)c1OC ?
Scp1 inh: -7; DNMT1 block: 2; LMPTP block: -2; SUMO1 PPI mod: -4; STEP inh: 2

Screening data as filed in PubChem.
